Test results as given in ChEMBL document CHEMBL1134841, “Antimalarial alkoxylated and hydroxylated chalcones [corrected]: structure-activity relationship analysis” (J Med Chem, 2001).
pIC50: −log10 of the molar value.

Tests used:
Plasmodium falciparum = experiment: Inhibition of [3H]hypoxanthine incorporation in Plasmodium falciparum K1; assay type: functional, organism-based
Method in brief: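 K1 (chloroquine-resistant) parasites cultured in RPMI-1640 with 5% sodium bicarbonate and 10% type O human serum. DMSO stocks were serially diluted 10-fold in medium, covering a 10^6-fold range. Infected erythrocytes at 1–2% parasitemia and 1.5% hematocrit were incubated at 37 °C in a candle jar for 24 h. [3H]hypoxanthine was then added for a further 24 h, cells harvested and scintillation counted. IC50 from nonlinear logistic fit versus untreated control.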

[1] = Ratio of average life span of compound-treated mice (100 mg/kg, ip, 3 days) to that of mice treated with chloroquine (T/C-CQ); assay type: functional
Method in brief: (§1)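 Swiss albino mice (male, 4 weeks, ~25 g) inoculated ip with 10^7 P. berghei ANKA parasitized erythrocytes (day 0). Test compound 100 mg/kg/day ip in DMSO, days 1–3, three mice per compound. Control infected groups: DMSO or 4'-butoxy-2,4-dimethoxychalcone (100 mg/kg in DMSO, ip, days 1–3), or chloroquine (52 mg/kg ip in 0.5% Tween buffer pH 7.4, day 1). Survival followed; ratio of mean life spans.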

Mus musculus [2] = experiment: Ratio of average life span of compound-treated mice (100 mg/kg, ip, 3 days) to that of mice receiving DMSO (T/C-untreated); assay type: functional; method in brief: as §1
Mus musculus [3] = experiment: Ratio of average life span of compound-treated mice (100 mg/kg, ip, 3 days) to that of mice treated with 4''-butoxy-2,4-dimethoxychalcone (comp.41); assay type: functional; method in brief: as §1

pIC50 (Plasmodium falciparum; Plasmodium falciparum, 48 h) | Structure (SMILES) | other results
3.49 | COc1ccc(C(=O)/C=C/c2cccc3ccccc23)c(OC)c1 | 
4.52 | CCOc1ccc(C(=O)/C=C/c2ccc(N(C)C)cc2)cc1 | 
4.52 | CCOc1ccc(C(=O)/C=C/c2ccc(OC)cc2OC)cc1 | 
4.22 | COc1ccc(C(=O)/C=C/c2ccnc3ccccc23)c(OC)c1OC | 
3.22 | COc1ccc(C(=O)/C=C/c2ccc(F)cc2Cl)c(OC)c1 | 
4.61 | COc1ccc(C(=O)/C=C/c2cccc(Cl)c2)c(OC)c1OC | 
4.56 | O=C(/C=C/c1ccc2ccccc2c1)c1ccc(O)cc1 | 
4.37 | COc1ccc(C(=O)/C=C/c2ccnc3ccccc23)cc1 | 
4.52 | O=C(/C=C/c1ccc(C(F)(F)F)cc1)c1ccc(O)cc1 | 
4.39 | O=C(/C=C/c1cnc2ccccc2c1)c1ccc(O)cc1 | 
4.00 | CCOc1ccc(C(=O)/C=C/c2ccnc3ccccc23)cc1 | 
4.57 | COc1ccc(C(=O)/C=C/c2ccnc3ccccc23)c(OC)c1 | 
4.66 | O=C(/C=C/c1ccc(F)cc1)c1ccc(O)cc1 | 
4.60 | Cc1ccc(/C=C/C(=O)c2ccc(O)cc2)cc1 | 
4.58 | COc1ccc(C(=O)/C=C/c2ccc(-c3ccccc3)cc2)c(OC)c1OC | 
4.55 | CCOc1ccc(C(=O)/C=C/c2ccc(F)cc2F)cc1 | 
4.57 | COc1ccc(C(=O)/C=C/c2ccc(F)cc2F)cc1 | 
4.62 | CCOc1ccc(C(=O)/C=C/c2ccc(F)cc2)cc1 | 
4.42 | O=C(/C=C/c1ccc(Cl)cc1)c1ccc(O)cc1 | 
3.27 | COc1ccc(C(=O)/C=C/c2ccc(Br)cc2)c(OC)c1 | 
4.48 | CCOc1ccc(C(=O)/C=C/c2ccc(OC)cc2)cc1 | 
4.58 | O=C(/C=C/c1ccc(C(F)(F)F)cc1)c1ccc(O)cc1O | 

pIC50 (Plasmodium falciparum; Plasmodium falciparum, 48 h) | Structure (SMILES) | other results
4.25 | COc1ccc(/C=C/C(=O)c2ccc(O)cc2O)c(OC)c1 | 
4.38 | COc1ccc(C(=O)/C=C/c2ccccc2Cl)c(OC)c1OC | 
 | COc1ccc(C(=O)/C=C/c2ccc(N(C)C)cc2)c(OC)c1 (stereo in doubt; 103) | pIC50 (Plasmodium falciparum): 4.26
4.78 | COc1ccc(/C=C/C(=O)c2ccc(OC)c(OC)c2OC)c(OC)c1 | 
4.72 | COc1ccc(C(=O)/C=C/c2ccc(C(F)(F)F)cc2)cc1 | 
4.21 | O=C(/C=C/c1ccccc1Cl)c1ccc(O)cc1 | 
4.73 | COc1ccc(C(=O)/C=C/c2ccc(F)cc2F)c(OC)c1OC | 
4.69 | O=C(/C=C/c1ccc([N+](=O)[O-])cc1)c1ccc(O)cc1 | 
4.74 | COc1ccc(C(=O)/C=C/c2ccc(N(C)C)cc2)c(OC)c1OC | 
4.61 | O=C(/C=C/c1ccc(Cl)cc1Cl)c1ccc(O)cc1 | 
3.53 | COc1ccc(C(=O)/C=C/c2ccc(Cl)c(Cl)c2)c(OC)c1 | 
4.62 | CCOc1ccc(C(=O)/C=C/c2ccc(C(F)(F)F)cc2)cc1 | 
4.29 | O=C(/C=C/c1ccnc2ccccc12)c1ccc(O)cc1 | 
4.15 | COc1ccc(C(=O)/C=C/c2ccc(C)cc2)cc1 | 
4.59 | Cc1cccc(/C=C/C(=O)c2ccc(O)cc2)c1 | 
4.60 | COc1ccc(/C=C/C(=O)c2ccc(OC)c(OC)c2OC)cc1 | 
4.03 | COc1ccc(C(=O)/C=C/c2ccc(C)cc2)c(OC)c1 | 
4.02 | CCOc1ccc(C(=O)/C=C/c2ccc(Cl)cc2Cl)cc1 | 
4.40 | O=C(/C=C/c1cccc2ccccc12)c1ccc(O)cc1 | 
3.89 | COc1ccc(/C=C/C(=O)c2ccc(OC)cc2OC)cc1 [METOCHALCONE] | 
4.03 | O=C(/C=C/c1ccnc2ccccc12)c1ccc(O)cc1O | 
4.80 | COc1ccc(C(=O)/C=C/c2ccc(Cl)cc2Cl)cc1 | 

pIC50 (Plasmodium falciparum; Plasmodium falciparum, 48 h) | Structure (SMILES) | other results
4.66 | COc1ccc(/C=C/C(=O)c2ccc(OC)cc2)cc1 [4,4'-DIMETHOXYCHALCONE] | 
 | CCN(CC)CCCC(C)Nc1ccnc2cc(Cl)ccc12 (centres undefined) [CHLOROQUINE] | T/C untreated (Mus musculus [2]): 1.81; T/C 41 (Mus musculus [3]): 1.71
 | COc1ccc(C(=O)/C=C/c2ccc([N+](=O)[O-])cc2)c(OC)c1 (stereo in doubt; 115) | pIC50 (Plasmodium falciparum): 4.00
4.60 | CCOc1ccc(C(=O)/C=C/c2cnc3ccccc3c2)cc1 | 
 | COc1ccc(C(=O)/C=C/c2ccc([N+](=O)[O-])cc2)c(OC)c1 (stereo in doubt; 109) | pIC50 (Plasmodium falciparum): 3.38
4.73 | COc1ccc(C(=O)/C=C/c2ccc(Cl)cc2Cl)c(OC)c1 | 
4.48 | O=C(/C=C/c1cccc(Cl)c1)c1ccc(O)cc1 | 
3.47 | COc1ccc(C(=O)/C=C/c2ccc(Cl)cc2)c(OC)c1 | 
4.65 | COc1ccc(C(=O)/C=C/c2ccc([N+](=O)[O-])cc2)c(OC)c1OC | 
4.84 | COc1ccc(C(=O)/C=C/c2ccc(Cl)cc2)c(OC)c1OC | 
3.27 | CCOc1ccc(C(=O)/C=C/c2ccc(C#N)cc2)cc1 | 
3.49 | COc1ccc(C(=O)/C=C/c2ccc(F)cc2)c(OC)c1 | 
4.49 | COc1ccc(/C=C/C(=O)c2ccc(O)cc2)cc1 | 
4.68 | CCCCc1ccc(/C=C/C(=O)c2ccc(O)cc2)cc1 | 
4.59 | COc1ccc(C(=O)/C=C/c2ccc(C)cc2)c(OC)c1OC | 
4.61 | O=C(/C=C/c1cccc2ccccc12)c1ccc(O)cc1O | 
4.41 | CCOc1ccc(C(=O)/C=C/c2ccc([N+](=O)[O-])cc2)cc1 | 
4.78 | CCc1ccc(/C=C/C(=O)c2ccc(OC)c(OC)c2OC)cc1 | 
4.42 | CCOc1ccc(C(=O)/C=C/c2ccc(C)cc2)cc1 | 
3.92 | O=C(/C=C/c1ccncc1)c1ccc(O)cc1O | 

Structure (SMILES) | pIC50 (Plasmodium falciparum; Plasmodium falciparum, 48 h) | other results
COc1ccc(C(=O)/C=C/c2ccc(F)cc2)c(OC)c1OC | 5.02 | T/C-CQ [1]: 0.69; T/C untreated (Mus musculus [2]): 1.37; T/C 41 (Mus musculus [3]): 1.37
COc1ccc(C(=O)/C=C/c2cnc3ccccc3c2)c(OC)c1 | 5.66 | T/C-CQ [1]: 0.65; T/C untreated (Mus musculus [2]): 1.29; T/C 41 (Mus musculus [3]): 1.29
COc1ccc(C(=O)/C=C/c2ccccc2)c(OC)c1OC | 4.80 | 
CCCCOc1ccc(C(=O)/C=C/c2ccc(OC)cc2OC)cc1 | 3.97 | T/C-CQ [1]: 0.57; T/C untreated (Mus musculus [2]): 1.08
O=C(/C=C/c1ccc2ccccc2c1)c1ccc(O)cc1O | 4.70 | T/C-CQ [1]: 1.05; T/C untreated (Mus musculus [2]): 1.91; T/C 41 (Mus musculus [3]): 1.2
O=C(/C=C/c1ccc(Cl)c(Cl)c1)c1ccc(O)cc1 | 4.74 | T/C-CQ [1]: 0.71; T/C untreated (Mus musculus [2]): 1.28; T/C 41 (Mus musculus [3]): 0.81
CCc1ccc(/C=C/C(=O)c2ccc(OC)cc2OC)cc1 | 5.62 | T/C-CQ [1]: 1.18; T/C untreated (Mus musculus [2]): 2.33; T/C 41 (Mus musculus [3]): 2.33
COc1ccc(C(=O)/C=C/c2ccc(O)cc2)cc1 | 5.15 | T/C-CQ [1]: 0.7; T/C untreated (Mus musculus [2]): 1.41; T/C 41 (Mus musculus [3]): 1.47
COc1ccc(/C=C/C(=O)c2ccc(OC)cc2OC)c(OC)c1 | 5.68 | T/C-CQ [1]: 0.5; T/C untreated (Mus musculus [2]): 0.98; T/C 41 (Mus musculus [3]): 0.98
COc1ccc(C(=O)/C=C/c2cnc3ccccc3c2)cc1 | 5.32 | T/C-CQ [1]: 0.49; T/C untreated (Mus musculus [2]): 0.98; T/C 41 (Mus musculus [3]): 1.03
CCOc1ccc(C(=O)/C=C/c2ccccc2)cc1 | 4.37 | 
COc1ccc(C(=O)/C=C/c2ccccc2)c(OC)c1 | 4.26 | 
O=C(/C=C/c1ccccc1)c1ccc(O)cc1 [4'-HYDROXYCHALCONE] | 4.53 | 
